# HSP90 refold inh – HSP90 refolding inhibition in rabbit reticulocyte lysate; luciferase refolding luminescence, 3 h; inhibition, % at 5.6 µM; 290,000 compounds, 0.91% hits;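 active means inhibition above the screen-wide mean plus 3 SD, computed separately per campaign, cut at about 16% in these data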;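 further: 0% = DMSO wells and 100% = 60 µM geldanamycin wells; inhibitors lower the luminescence because luciferase stays unfolded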
# STAT3 inh – reduces IL-6 driven STAT3 reporter signal; inhibition, % at 5.5 µM; U3A cells, IL-6 STAT3-luciferase reporter, luminescence; host cell line lacks STAT1; 190,000 compounds, 0.89% hits;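 active means inhibition above the mean inhibition across all screened compounds plus 3 SD, cut at about 44% in these data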;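 further: 0% = DMSO only wells and 100% = 100 µM nifuroxazide control wells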
# STAT1 inh – STAT1 signaling inhibition. NIH 3T3 STAT1-luciferase reporter, IFN-gamma, luminescence. inhibition, % at 5.5 µM. 200,000 compounds, 0.35% hits. AID 920;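 active means inhibition above a set limit, the mean inhibition across all tested compounds plus 3 SD, cut at about 34% in these data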;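 further: 0% = IFN-gamma with DMSO and 100% = IFN-gamma with 300 µM nifuroxazide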
# STAT3 act – activators of IL-6 induced STAT3 signaling; 190,000 compounds, 0.91% hits; activation (% of control), % at 5.6 µM; U3A cells, IL-6 STAT3-luciferase reporter, luminescence; 100% = signal with IL-6 EC80 alone;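 active means activation above the screen-wide mean of compound activation plus 3 SD, cut at about 130% in these data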;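 further: 0% = background luminescence of wells with medium and substrate only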
#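 Test system: STAT3-luciferase reporter U3A cells; Detection: reporter luminescence signal; Times: 1 h compound pre-exposure, 6 h IL-6 stimulation, 37 °C; Benchmarks: IL-6-only high control; Also added: IL-6 stimulus at 33 ng/mL final.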
# PPC-1+TRAIL kill – compounds killing PPC-1 cancer cells with TRAIL present (potentiator screen, no TRAIL-free arm). PPC-1 cells + TRAIL, ATPLite viability luminescence. cell killing (% activity), % at 4 µM or 5 µM. 220,000 compounds, 0.41% hits;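 active means cell killing above 50% in the first pass at 4 µM, then a duplicate retest at 5 µM averaging 50% or more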;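 further: plate controls were cells with TRAIL plus DMSO for no effect and medium-only wells lacking cells for full effect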
# C8 TRAIL sens – sensitizes caspase-8 expressing cells to TRAIL; NB7+C8 cells + TRAIL, ATPlite viability luminescence; inhibition (viability loss, TRAIL sensitization), % at 10 µM; 360,000 compounds, 1% hits;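 active means compounds causing at least 50% loss of cell viability in the single-dose screen, relative to plate controls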
# HSP90 inh confirm – HSP90 inhibition, confirmation assay; AID 1846; 2,300 compounds, 64% hits; rabbit reticulocyte lysate, luciferase refolding luminescence, 3 h; inhibition, % at 5.9 µM; shares compounds with HSP90 refold inh; in the data active means inhibition above about 18%;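 further: 0% = vehicle wells and 100% = reference inhibitor wells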
# FLuc counter – firefly luciferase inhibition, HSP90 counter-screen | shares compounds with HSP90 refold inh | purified native firefly luciferase, luminescence | inhibition, % at 5.9 µM | 2,300 compounds, 48% hits | AID 1847;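 active means inhibition above the mean inhibition of all tested sample wells plus 3 SD, cut at about 10% in these data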;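 further: 0% = DMSO with luciferase and 100% = wells lacking luciferase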
# Target sequence (P08659 whole entry, looked up): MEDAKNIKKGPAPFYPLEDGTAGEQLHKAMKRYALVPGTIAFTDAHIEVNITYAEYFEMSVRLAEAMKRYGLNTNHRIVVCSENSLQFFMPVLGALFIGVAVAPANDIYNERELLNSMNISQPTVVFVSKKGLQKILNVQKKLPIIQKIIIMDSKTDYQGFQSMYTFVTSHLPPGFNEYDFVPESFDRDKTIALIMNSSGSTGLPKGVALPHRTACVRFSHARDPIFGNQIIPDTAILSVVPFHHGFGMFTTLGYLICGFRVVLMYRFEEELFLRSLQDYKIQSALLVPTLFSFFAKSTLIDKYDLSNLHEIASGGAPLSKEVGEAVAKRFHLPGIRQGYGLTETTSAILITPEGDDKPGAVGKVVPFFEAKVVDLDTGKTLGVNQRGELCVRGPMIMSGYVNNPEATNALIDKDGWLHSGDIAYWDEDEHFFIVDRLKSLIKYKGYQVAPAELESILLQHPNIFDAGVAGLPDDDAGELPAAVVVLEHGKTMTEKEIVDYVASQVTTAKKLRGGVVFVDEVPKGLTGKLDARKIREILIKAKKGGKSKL
# * marks the source's active call; other numbers are inactive results; . = no result shown. This is a sample that favours compounds with a hit; in the whole collection about 2.3% have one here.
SMILES,HSP90 refold inh,STAT3 inh,STAT1 inh,STAT3 act,PPC-1+TRAIL kill,C8 TRAIL sens,HSP90 inh confirm,FLuc counter
CCC(c1nc2ccccc2[nH]1)n1c(-c2cccnc2)nc2ccccc21 (centres undefined),.,.,.,.,.,-7,.,.
Cc1ccc(NC(=O)Nc2cccc(C)n2)c(C)c1,-1,.,.,.,13,0,.,.
CCc1nnc(N/N=C/c2c(Cl)cccc2Cl)n1N,57*,23,-4,85,6,3,-4,-9
C#Cc1cccc(C(=O)N2CCCC(CCC(=O)NCc3ccccc3F)C2)c1 (centres undefined),-1,.,.,.,.,7,.,.
CCOc1ccc(-c2cnc3cccnn23)cc1,.,.,.,.,.,3,.,.
O=C(Nc1cccc(O)c1)c1cc(-c2ccccc2Cl)on1,41*,.,.,.,.,70*,63*,48*
O=C(O)COc1ccccc1/C=N/NC(=O)c1cc(-c2ccc(F)cc2)nc2ccccc12,17*,11,0,97,34,20,25*,8
C[C@@H](C(=O)Nc1ccc2c(c1)OCCO2)n1c(=O)[nH]c2ccccc2c1=O,54*,.,.,.,.,11,66*,69*
CCOC(=O)Cc1csc(NC(=S)NC(=O)c2ccc(C)cc2)n1,36*,17,9,82,27,82*,40*,-14
Cc1cccc(NCc2nc3ccccc3n2C)c1,3,-7,-25,111,22,-9,.,.
O=C(c1cc(-c2ccccc2Cl)on1)N1CCCC1,51*,.,.,.,.,41,55*,49*
CC(=O)Oc1ccccc1/C=C/c1nc2ccccc2c(=O)o1,32*,.,.,.,.,82*,45*,-8
FC(F)(F)c1nc2nc(Cl)c(Cl)nc2[nH]1,.,.,.,.,.,-9,.,.
Cc1cc2cc(CNC(=S)NC3CCCCC3)ccc2n1C,20*,8,0,97,13,1,4,-2
COc1ccc(NC(=O)Nc2ccc3nccnc3c2)cc1,1,12,-31,95,-20,34,.,.
CCc1nc2ccc(C(=O)NCCCn3ccnc3)cn2c1N(C)CCC(C)C,.,.,.,.,.,18,.,.
Cc1nnc(N2C(=O)C(=O)/C(=C(\O)c3ccc4c(c3)CC(C)O4)C2c2ccccc2)s1 (centres undefined),26*,.,.,.,.,10,17*,26*
Cc1ccc(Nc2nc(-c3sc(NC(=O)c4ccc([N+](=O)[O-])cc4)nc3C)cs2)cc1,81*,-7,0,107,24,.,45*,-10
CCN1CCN(Cc2ccc(NC(=O)c3cc(NC(=O)c4nccnc4N)cc(OC)c3)cc2C(F)(F)F)CC1,.,.,.,.,30,12,.,.
CCC(=O)Nc1cccc(-c2ccc(N3CCC(C)CC3)nn2)c1,33*,.,.,.,.,94*,66*,45*
O=C(NC(=S)N1CCCCCC1)c1cccc([N+](=O)[O-])c1,.,.,.,.,.,-2,.,.
CCN(CC(=O)Nc1ccc2c(c1)OCCO2)C(=O)c1ccc(CS(C)(=O)=O)cc1,.,.,.,.,.,14,.,.
O=C(Nc1ccc(NC(=O)c2ccccc2F)cn1)c1ccco1,28*,.,.,.,.,54*,52*,36*
O=C(/C(N=Nc1cccc(C(F)(F)F)c1)=C(/O)c1cccs1)C(F)(F)F,-6,.,.,.,12,-1,.,.
CC(=O)Nc1ccc(OC(=O)c2cc3cc(Br)cc(Br)c3oc2=O)cc1,-1,18,11,87,8,.,.,.
SMILES,HSP90 refold inh,STAT3 inh,STAT1 inh,STAT3 act,PPC-1+TRAIL kill,C8 TRAIL sens,HSP90 inh confirm,FLuc counter
CN1CCN(CC(C)(C)NS(=O)(=O)c2ccc(Cl)cc2)CC1,-5,-4,0,106,17,-5,.,.
O=C(c1ccc(S(=O)(=O)N2CCCC2)cc1)N1CCC(CN2C(=O)c3cccc4cccc(c34)C2=O)CC1,0,.,.,.,9,7,.,.
Cc1ccc(NC(=O)CCCNC(=O)c2ccc(Cl)cc2)c(Br)c1,4,.,.,.,.,10,.,.
O=C(COC(=O)c1ccccc1[N+](=O)[O-])c1ccc(C2CCCCC2)cc1,51*,25,18,80,25,4,63*,79*
CCOc1ccc(NC(=O)c2ccccn2)cc1,83*,98*,59*,16,87*,91*,88*,80*
O=[N+]([O-])c1ccc(N2CCN(c3ccc([N+](=O)[O-])cc3CO)CC2)c(CO)c1,19*,.,.,.,.,25,5,-4
CCOc1ccc(C(=O)OCC(=O)NCc2ccco2)cc1OCC,31*,-6,0,110,15,-8,-2,-7
CC(C)(C)c1cc(C(=O)NCCCn2ccnc2)cc(C(C)(C)C)c1,1,.,.,.,.,-6,.,.

# Screens (PubChem BioAssay)
